Drawing on ChEMBL document CHEMBL1137077, “Design, synthesis, anti-HIV activities, and metabolic stabilities of alkenyldiarylmethane (ADAM) non-nucleoside reverse transcriptase inhibitors” (J Med Chem, 2004), this text covers EC50, CC50 and half-life for 32 molecules.

The structures appear in SMILES notation. Bounds are passed on as bounds.

Series [1] has as its system Human immunodeficiency virus 1. Description: Effective concentration required to inhibit cytopathicity of HIV-1(IIIB) in MT-4 cells. The settings on record: Human immunodeficiency virus 1, MT4. The format is functional, organism-based. A digest of the protocol: (§1)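 MT-4 cells resuspended at 6 × 10⁵ cells/mL and infected with HIV-1 IIIB or HIV-2 ROD at 100–300 CCID₅₀, with compound added at infection. Serial 5-fold dilutions were run in triplicate. After 5 days, viability was read by MTT reduction at 540 and 690 nm using the median OD of three wells. EC₅₀ is the concentration giving 50% protection from viral cytopathic effect.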

Series [2] concerns MT4. Nature of the series: Evaluated for cytotoxicity in mock-infected MT-4 cells. The format is functional. The settings on record: Homo sapiens. The method, boiled down: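 Exponentially growing MT-4 cells were resuspended at 6 × 10⁵ cells/mL in mock-infected wells alongside infected wells, with serial 5-fold compound dilutions run in triplicate. MTT viability was read after 5 days at 540 and 690 nm using the median OD of three wells. CC₅₀ is the concentration reducing OD₅₄₀ of mock-infected controls by 50%.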

The nature of series [3]: Half-life in rat plasma. The format is ADME.
Series [4] relates to Human immunodeficiency virus 2. Description: Effective concentration required to inhibit cytopathicity of HIV-2(ROD) in MT-4 cells. The format is functional, organism-based. Particulars: mt4; call rule not given here. The method, boiled down: as §1
The test system of series [5] is MT4. Nature of the series: Effective concentration required to inhibit cytopathicity of HIV-1(IIIB) in MT-4 cells; Not active. The format is functional, cell-based, Homo sapiens. A digest of the protocol: as §1
The subject of series [6] is MT4. Nature of the series: Evaluated for the ability to inhibit cytopathicity of HIV-1(IIIB) in MT-4 cells. The format is functional, cell-based. The settings on record: Homo sapiens. A digest of the protocol: as §1
The test system of series [7] is MT4. Description: Effective concentration required to inhibit cytopathicity of HIV-2(ROD) in MT-4 cells. The settings on record: Homo sapiens. The format is functional, cell-based. The method, boiled down: as §1

Take `COC(=O)CCCC=C(c1cc(Cl)c(OC)c(C(=O)SC)c1)c1cc(Cl)c(OC)c(C(=O)SC)c1`: the EC50 in series [1] was 1.8 µM; in series [4], “Not Active”. This molecule gave a CC50 in the series on MT4 [2] of over 224 µM. In series [3], this molecule gave a half-life of 55.3 min.
As for `COC(=O)CCCC=C(c1ccc(OC)c(OC)c1)c1ccc(OC)c(OC)c1`, the EC50 entry (in the series on MT4 [5]; in series [4]) was “Not Active” throughout. Also, in the series on MT4 [2], it took 7.4 µM to reach half-maximal cytotoxicity (CC50). The half-life in series [3] is 0.9 min.
For `CCCCCC=C(c1cc(Cl)c(OC)c(C(=S)OC)c1)c1cc(Cl)c(OC)c(C(=S)OC)c1`, the EC50 result (in the series on MT4 [5]; in series [4]) was “Not Active” throughout. In the series with MT4 [2], this molecule displayed a CC50 of 181 µM.
Turning to `CCCOc1c(C)cc(C(=CCCCC(=O)OC)c2cc(C)c(OCCC)c(C(=O)OC)c2)cc1C(=O)OC`, the EC50 result (in the series on MT4 [5]; in series [4]) was “Not Active” throughout. The molecule also yielded a CC50 with MT4 [2] of over 231 µM.
On to `COC(=O)CCCC=C(c1cc(C)c(OC)c(C(=O)OC)c1)c1cc(C)c(OC)c(C(=O)OC)c1`, for which the EC50 was 1 µM in series [1] and “Not Active” in series [4]. This molecule registered a CC50 in the series on MT4 [2] of 6.1 µM. This molecule came in with a half-life in series [3] of 42.9 min.
For `C#CCCCC=C(c1cc(Cl)c(OC)c(C(=O)OC)c1)c1cc(Cl)c(OC)c(C(=O)OC)c1`, in that order: 1.1 µM, “Not Active”, 143 µM and 20.6 min.
For `CCOC(=O)c1cc(C(=CCCCC(=O)OC)c2cc(C)c(OCC)c(C(=O)OCC)c2)cc(C)c1OCC` the same measures were 14.1 µM, “Not Active”, over 231 µM and 37.7 min.
For `COC(=O)CCCC=C(c1cc(C#N)c(OC)c(C(=O)OC)c1)c1cc(C#N)c(OC)c(C(=O)OC)c1`, in that order: 0.8 µM, “Not Active”, over 247 µM and 12.4 min.
For `COC(=O)CCCC(CCCC(=O)OC)=C(c1cc(Br)c(OC)c(C(=O)OC)c1)c1cc(Br)c(OC)c(C(=O)OC)c1`, the EC50 result (with MT4 [5]; in series [4]) was “Not Active” each time. This molecule yielded a CC50 in the series on MT4 [2] of 78.1 µM.
On to `COC(=O)c1cc(C(=CCCCC(=O)OC(C)C)c2cc(Br)c(OC)c(C(=O)OC)c2)cc(Br)c1OC`, for which the results for the EC50 in series [1] and in series [4] were 2.7 µM and “Not Active”, respectively. The molecule also yielded a CC50 with MT4 [2] of 35.3 µM. In addition, the half-life in series [3] stood at 5.7 min.
Turning to `COCCCCC=C(c1cc(Br)c(OC)c(C(=O)OC)c1)c1cc(Br)c(OC)c(C(=O)OC)c1`, the CC50 with MT4 [2] stood at 28.6 µM. The half-life in series [3] is 35.1 min. For the same molecule, the EC50 entry in series [4] was “Not Active”; with MT4 [6], 2.8 µM.
On to `COC(=O)CCC/C=C(\c1cc(C)c(OC)c(C(=O)OC)c1)c1cc(Cl)c(OC)c(C(=O)OC)c1`, for which the half-maximal effective concentration (EC50) in series [1] was 0.8 µM; in series [4], “Not Active”. In the series on MT4 [2], this molecule yielded a CC50 of 19.1 µM. Moreover, in series [3], the half-life worked out at 9 min.
`C=CCCCC=C(c1cc(Cl)c(OC)c(C(=O)OC)c1)c1cc(Cl)c(OC)c(C(=O)OC)c1`: the EC50 in series [1] was determined as 3.7 µM; with MT4 [7], 26.4 µM. Besides, the CC50 with MT4 [2] was over 253 µM. The molecule also returned a half-life in series [3] of 39.3 min.
As to `COC(=O)c1cc(C(=CCCCC(=O)OC(C)C)c2cc(C)c(OC)c(C(=O)OC)c2)cc(C)c1OC`, the EC50 is 3.5 µM in series [1] and “Not Active” in series [4]. Besides, half-maximal cytotoxicity in the series on MT4 [2] (CC50) was put at 59.5 µM. For the same molecule, the half-life in series [3] amounted to 1.7 min.
Consider `COC(=O)c1cc(C(=CCCCc2ccccc2)c2cc(Br)c(OC)c(C(=O)OC)c2)cc(Br)c1OC`, for which the figures for the EC50 (in series [1]; in the series on MT4 [7]) were 2.6 µM and 29.3 µM, respectively. Also, in the series with MT4 [2], the 50% cytotoxic concentration (CC50) is over 198 µM. Also, the half-life in series [3] is 55 min.
On to `COC(=O)CCCC=C(c1cc(Br)c(OC)c(C(=O)OC)c1)c1cc(Br)c(OC)c(C(=O)OC)c1`, for which the results for the EC50 in series [1] and in series [4] were 0.3 µM and “Not Active”, respectively. Also, it took 91 µM to reach half-maximal cytotoxicity with MT4 [2] (CC50). Moreover, the half-life in series [3] worked out at 6.2 min.
For `C#CCCCC=C(c1cc(Br)c(OC)c(C(=O)OC)c1)c1cc(Br)c(OC)c(C(=O)OC)c1` the same measures were 0.7 µM, “Not Active”, 57.8 µM and 18.9 min.
Take `COC(=O)CCCC=C(c1cc(Cl)c(OC)c(C(=O)OC)c1)c1cc(Cl)c(OC)c(C(=O)OC)c1`: the EC50 is 0.6 µM in series [1] and 25 µM in the series with MT4 [7]. In addition, half-maximal cytotoxicity with MT4 [2] (CC50) was put at 160 µM. Further, the half-life in series [3] was 5.8 min.
As for `COCCCCC=C(c1cc(Cl)c(OC)c(COC)c1)c1cc(Cl)c(OC)c(COC)c1`, the concentration giving a half-maximal response (EC50) entry (with MT4 [5]; in series [4]) was “Not Active” each time. It took 34 µM to reach half-maximal cytotoxicity in the series on MT4 [2] (CC50).
For `CCCOC(=O)CCCC=C(c1cc(Cl)c(OC)c(C(=O)OC)c1)c1cc(Cl)c(OC)c(C(=O)OC)c1`, the EC50 in series [1] was 3.1 µM; in series [4], “Not Active”. Further, in the series on MT4 [2], half-maximal cytotoxicity (CC50) was put at 159 µM. In series [3], this molecule returned a half-life of 7.4 min.
Take `COC(=S)CCCC=C(c1cc(Cl)c(OC)c(C(=S)OC)c1)c1cc(Cl)c(OC)c(C(=S)OC)c1`: the concentration for a half-maximal effect (EC50) is 35.4 µM in series [1] and “Not Active” in series [4]. The CC50 with MT4 [2] is over 218 µM.
With `CCCOC(=O)CCCC=C(c1cc(Br)c(OC)c(C(=O)OC)c1)c1cc(Br)c(OC)c(C(=O)OC)c1`, the values for the EC50 in series [1] and in series [4] were 2.2 µM and “Not Active”, respectively. For the same molecule, the CC50 in the series on MT4 [2] is 114 µM. The molecule further returned a half-life in series [3] of 3.4 min.
On to `COc1c(Cl)cc(C(=CCCCCO)c2cc(Cl)c(OC)c(CO)c2)cc1CO`, for which the concentration giving a half-maximal response (EC50) result (with MT4 [5]; in series [4]) was “Not Active” throughout. In the series with MT4 [2], this molecule came in with a CC50 of 30.7 µM.
On to `COC(=O)CCCC=C(c1ccc(OC)cc1OC)c1ccc(OC)cc1OC`, for which the EC50 entry (in the series with MT4 [5]; in series [4]) was “Not Active” throughout. Also, the CC50 with MT4 [2] came to 5.9 µM. The molecule also showed a half-life in series [3] of 2.6 min.
With `COC(=O)c1cc(C(=CCCCc2ccccc2)c2cc(Cl)c(OC)c(C(=O)OC)c2)cc(Cl)c1OC`, the EC50 in series [1] amounted to 13.2 µM; in the series on MT4 [7], 113 µM. Besides, the CC50 in the series on MT4 [2] was over 230 µM. In series [3], this molecule showed a half-life of 76.6 min.
With `COC(=O)CCC/C=C(/c1ccc(OC)c(OC)c1)c1cc(C)c(OC)c(C(=O)OC)c1`, the EC50 entry (with MT4 [5]; in series [4]) was “Not Active” throughout. Further, the CC50 in the series with MT4 [2] turned out to be 0.25 µM. In series [3], this molecule yielded a half-life of 19.2 min.
Regarding `COC(=O)CCC/C=C(\c1ccc(OC)c(OC)c1)c1cc(Cl)c(OC)c(C(=O)OC)c1`, the EC50 result (in the series on MT4 [5]; in series [4]) was “Not Active” each time. In the series on MT4 [2], this molecule registered a CC50 of 8.7 µM.
In the case of `CCOc1c(C)cc(C(=CCCCC(=O)OC)c2cc(C)c(OCC)c(C(=O)OC)c2)cc1C(=O)OC`, the EC50 is 3.7 µM in series [1] and “Not Active” in series [4]. In the series on MT4 [2], this molecule came in with a CC50 of 73 µM. This molecule returned a half-life in series [3] of 9 min.
For `CCCOC(=O)CCCC=C(c1cc(C)c(OC)c(C(=O)OC)c1)c1cc(C)c(OC)c(C(=O)OC)c1`, in that order: 3.5 µM, “Not Active”, 93.4 µM and 5.2 min.
For `C=CCCCC=C(c1cc(Br)c(OC)c(C(=O)OC)c1)c1cc(Br)c(OC)c(C(=O)OC)c1` the same measures were 3 µM, “Not Active”, 62.3 µM and 58.5 min.
With `CCCCCC=C(c1cc(Cl)c(OC)c(C(C)=O)c1)c1cc(Cl)c(OC)c(C(C)=O)c1`, the concentration giving a half-maximal response (EC50) entry (with MT4 [5]; in series [4]) was “Not Active” throughout. Besides, half-maximal cytotoxicity in the series with MT4 [2] (CC50) was put at 47.1 µM.
As to `CCCOC(=O)c1cc(C(=CCCCC(=O)OC)c2cc(C)c(OCCC)c(C(=O)OCCC)c2)cc(C)c1OCCC`, the EC50 result (in the series on MT4 [5]; in series [4]) was “Not Active” throughout. The molecule also returned a CC50 in the series with MT4 [2] of over 209 µM.
